According to ChEMBL document CHEMBL1629694, “Inhibition of dengue virus RNA synthesis by an adenosine nucleoside” (Antimicrob Agents Chemother, 2010):
pEC50: −log10 of the molar value. Activity calls are given as the source filed them. The rule behind the calls is not given here.

Experiments:
[1] = Cytotoxicity against human A549 cells assessed as intracellular ATP level by Celltiter-Glo luminescent assay; format: cell-based
[2] = tested on: dengue virus type 2; assay: Antiviral activity against at 0.3 MOI Dengue virus 2 infected in human A549 cells assessed as level of E protein after 48 hrs by ELISA; format: functional, organism-based; settings: A549, 48 h
How it was run: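 CFI assay: A549 cells (2 × 10^4/well) seeded and infected the next day with DENV-2 at MOI 0.3 for 1 h, compound added to the inoculum. Medium then replaced with fresh medium containing compound. Cells methanol-fixed on day 2 p.i. E protein detected by ELISA (mAb 4G2, HRP anti-mouse IgG). EC50 from nonlinear regression.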

[3] = tested on: Blood; assay: Drug uptake in rat blood assessed as di-derivatives of compound level at 25 mg/kg, po by […]; format: ADME, organism-based; design: dose 25 mg/kg, route oral; settings: in vivo
How it was run: (§1)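 Male Han-Wistar rats given 14C-labeled compound (label at adenine C-2) as a single intravenous 5 mg/kg or oral 25 mg/kg dose. Plasma and blood pellets sampled over time; pellets first taken up in 2 volumes of pH 2.5 ammonium formate/0.1% formic acid. Extraction in ice-cold acetonitrile (3:1). Metabolites profiled by HPLC with off-line radioactivity detection and identified by MS.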

[4] = tested on: dengue virus type 2; assay: Antiviral activity against at 1 MOI of Dengue virus 2 infected in hamster BHK21 cells assessed as decrease in viral NS3 protein expression at 1 uM after 35 hrs post-transfection by […]; format: functional, organism-based; settings: BHK-21, 1 M
How it was run: (§2)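 Replicon-electroporated BHK-21 cells treated immediately with 1 or 3 μM compound, with 0.9% DMSO control. Cells lysed at 24 and 35 h p.t. NS3 detected by Western blot with in-house rabbit anti-NS3 (1:5,000). γ-Tubulin (1:1,000) served as reference, with HRP secondary antibodies (1:8,000).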

[5] = tested on: dengue virus type 2; assay: Antiviral activity against at 0.3 MOI of Dengue virus 2 infected in hamster BHK21 cells assessed as reduction in viral titer after 48 hrs postinfection; format: functional, organism-based
How it was run: (§3)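 BHK-21 cells infected with DENV-2 at MOI 0.3 and treated immediately with graded compound concentrations. Viral titers in culture fluid determined at 48 h p.i.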

[6] = tested on: dengue virus type 2; assay: Antiviral activity against at 1 MOI of Dengue virus 2 infected in hamster BHK21 cells assessed as decrease in viral RNA synthesis at 3 uM after 24 hrs post-transfection by luciferase reporter gene assay; format: functional, organism-based; settings: BHK-21, 1 M
How it was run: (§4)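 DENV-2 luciferase replicon RNA (10 μg) electroporated into 8 × 10^6 BHK-21 cells, then seeded at 3.2 × 10^5/well. Cells incubated immediately with 1 or 3 μM compound, with 0.9% DMSO (final) as control. Luciferase measured at 2–4 h (translation of input RNA) and at 24 and 35 h p.t. (RNA synthesis).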

[7] = tested on: dengue virus type 2; assay: Antiviral activity against at 1 MOI of Dengue virus 2 infected in hamster BHK21 cells assessed as decrease in viral RNA synthesis at 1 uM after 2 to 4 hrs post-transfection by luciferase reporter gene assay; format: functional, organism-based; settings: BHK-21, 1 M; how it was run: as §4
[8] = tested on: dengue virus type 2; assay: Antiviral activity against at 1 MOI of Dengue virus 2 infected in hamster BHK21 cells assessed as decrease in viral NS3 protein expression at 3 uM after 24 hrs post-transfection by […]; format: functional, organism-based; settings: BHK-21, 1 M; how it was run: as §2
[9] = tested on: dengue virus type 2; assay: Antiviral activity against Dengue virus 2 infected in human HEK293 cells assessed as level of viral titer after 48 hrs by luciferase reporter gene assay in presence of siRNA targeting deoxycytidine kinase; format: functional, organism-based
[10] = tested on: Blood; assay: Drug uptake in rat blood assessed as tri-derivatives of compound level at 25 mg/kg, po by […]; format: ADME, organism-based; design: dose 25 mg/kg, route oral; settings: in vivo; how it was run: as §1
[11] = tested on: dengue virus type 2; assay: Antiviral activity against Dengue virus 2 infected in human A549 cells assessed as level of E protein production up to 20 uM by ELISA in presence of 0.2 uM adenosine kinase inhibitor iodotubercidin; format: functional, organism-based
How it was run: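 CFI assay in A549 cells with iodotubercidin at 0.2 μM and test compound up to 20 μM. Cells infected with DENV-2 at MOI 0.3 for 1 h with compound in the inoculum, then refed with compound-containing medium. Methanol fixation on day 2 p.i. E protein read by 4G2/HRP ELISA.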

[12] = tested on: dengue virus type 2; assay: Antiviral activity against at 1 MOI of Dengue virus 2 infected in hamster BHK21 cells assessed as viral titer after 48 hrs postinfection by plaque assay; format: functional, organism-based; settings: BHK-21, 1 M
[13] = tested on: dengue virus type 2; assay: Antiviral activity against at 1 MOI of Dengue virus 2 infected in hamster BHK21 cells assessed as decrease in viral RNA synthesis at 1 uM after 24 hrs post-transfection by luciferase reporter gene assay; format: functional, organism-based; settings: BHK-21, 1 M; how it was run: as §4
[14] = tested on: dengue virus type 2; assay: Antiviral activity against Dengue virus 2 infected in human HEK293 cells assessed as level of viral titer after 48 hrs by luciferase reporter gene assay in presence of siRNA targeting adenosine kinase; format: functional, organism-based; settings: HEK293, 48 h
[15] = tested on: Plasma; assay: Drug uptake in rat plasma at 25 mg/kg, po by […]; format: ADME, organism-based; design: dose 25 mg/kg, route oral; settings: in vivo; how it was run: as §1
[16] = tested on: dengue virus type 2; assay: Antiviral activity against at 1 MOI of Dengue virus 2 infected in hamster BHK21 cells assessed as decrease in viral RNA synthesis at 1 uM after 35 hrs post-transfection by luciferase reporter gene assay; format: functional, organism-based; settings: BHK-21, 1 M; how it was run: as §4
[17] = tested on: dengue virus type 2; assay: Antiviral activity against at 1 MOI of Dengue virus 2 infected in hamster BHK21 cells assessed as decrease in viral RNA synthesis at 3 uM after 35 hrs post-transfection by luciferase reporter gene assay; format: functional, organism-based; settings: BHK-21, 1 M; how it was run: as §4
[18] = tested on: dengue virus type 2; assay: Selectivity ratio of EC50 for Dengue virus 2 infected in human HEK293 cells in presence of siRNA targeting adenosine kinase to EC50 for Dengue virus 2 infected in human HEK293 cells in absence of siRNA targeting adenosine kinase; format: functional
How it was run: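 siRNA pools (10 pmol, four siRNAs against adenosine kinase or deoxycytidine kinase) reverse-transfected with RNAiMax into HEK-293 cells carrying a DENV-2 luciferase replicon (2 × 10^4/well). After 24 h at 37°C, graded compound concentrations were added. Renilla luciferase was read 3 days later. EC50s were compared with and without siRNA.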

[19] = tested on: dengue virus type 2; assay: Antiviral activity against Dengue virus 2 TSVO1 infected in alpha/beta interferon and INFgamma receptor deficient AG129 mouse assessed as […] at 150 mg/kg, po 12 hrs postinfection measured after 3 days of infection […]; format: functional, organism-based; design: dose 150 mg/kg
[20] = tested on: dengue virus type 2; assay: Antiviral activity against at 1 MOI of Dengue virus 2 infected in hamster BHK21 cells assessed as decrease in viral NS3 protein expression at 1 uM after 24 hrs post-transfection by […]; format: functional, organism-based; settings: BHK-21, 1 M; how it was run: as §2
[21] = tested on: dengue virus type 2; assay: Antiviral activity against Dengue virus 2 TSVO1 infected in alpha/beta interferon and INFgamma receptor deficient AG129 mouse assessed as decrease in viral load treated 12 hrs postinfection measured after 3 days of infection […]; format: functional, organism-based
[22] = tested on: dengue virus type 2; assay: Antiviral activity against Dengue virus 2 TSVO1 infected in alpha/beta interferon and INFgamma receptor deficient AG129 mouse assessed as decrease in viral load at 300 mg/kg, po 12 hrs postinfection […]; format: functional, organism-based; design: dose 300 mg/kg
[23] = tested on: dengue virus type 2; assay: Antiviral activity against at 1 MOI of Dengue virus 2 infected in hamster BHK21 cells assessed as decrease in viral NS3 protein expression at 3 uM after 35 hrs post-transfection by […]; format: functional, organism-based; settings: BHK-21, 1 M; how it was run: as §2
[24] = tested on: dengue virus type 2; assay: Antiviral activity against 3x10^7 PFU Dengue virus 2 D2S10 infected in alpha/beta interferon and INFgamma receptor deficient AG129 mouse assessed as protection against lethal virus challenge at 75 mg/kg, po treated 12 hrs postinfection by HPLC; format: functional, organism-based; design: dose 75 mg/kg
How it was run: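 AG129 mice infected intravenously with 3 × 10^7 PFU of mouse-adapted DENV-2 strain D2S10. A single 75 mg/kg dose given at 12 h postinfection. Read-out was survival after the lethal challenge.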

[25] = Cytotoxicity against hamster BHK21 cells assessed as intracellular ATP level upto 100 uM by Celltiter-Glo luminescent assay; format: cell-based, Mesocricetus auratus; settings: bhk-21
How it was run: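 CC50 estimated from intracellular ATP by CellTiter-Glo luminescence. BHK-21 cells were tested up to 100 μM.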

[26] = tested on: Blood; assay: Drug uptake in rat blood assessed as mono-derivatives of compound level at 25 mg/kg, po by […]; format: ADME, organism-based; design: dose 25 mg/kg, route oral; settings: in vivo; how it was run: as §1
[27] = tested on: dengue virus type 2; assay: Antiviral activity against at 0.3 MOI of Dengue virus 2 infected in hamster BHK21 cells assessed as reduction in viral titer at 6 uM after 48 hrs postinfection; format: functional, organism-based; settings: BHK-21, 0.3 M; how it was run: as §3
[28] = tested on: dengue virus type 2; assay: Antiviral activity against at 1 MOI of Dengue virus 2 infected in hamster BHK21 cells assessed as decrease in viral RNA synthesis at 3 uM after 2 to 4 hrs post-transfection by luciferase reporter gene assay; format: functional, organism-based; settings: BHK-21, 1 M; how it was run: as §4

## C#C[C@@]1(O)[C@H](O)[C@@H](CO)O[C@H]1n1ccc(N)nc1=O [2'-ETHYNYL-D-CYTIDINE]
[1]
  CC50: > 100 µM
[2]
  pEC50: < 4.00

## CC#C[C@@]1(O)[C@H](O)[C@@H](CO)O[C@H]1n1cnc2c(N)ncnc21
[1]
  CC50: > 100 µM
[2]
  pEC50: < 4.00

## C#C[C@@]1(O)[C@H](O)[C@@H](CO)O[C@H]1n1cnc2c(=O)[nH]c(N)nc21
[1]
  CC50: > 100 µM
[2]
  pEC50: < 4.00

## C#C[C@@]1(O)[C@H](O)[C@@H](CO)O[C@H]1n1cc(C#N)c2c(N)ncnc21
[1]
  CC50: > 100 µM
[2]
  pEC50: 5.51

## CC[C@@]1(O)[C@H](O)[C@@H](CO)O[C@H]1n1cnc2c(N)ncnc21
[1]
  CC50: > 100 µM
[2]
  pEC50: < 4.00

## C#C[C@@]1(O)[C@H](O)[C@@H](CO)O[C@H]1n1cc(F)c2c(N)ncnc21
[1]
  CC50: 44 µM
[2]
  pEC50: 6.38

## C#C[C@@]1(O)[C@H](O)[C@@H](CO)O[C@H]1n1ccc2c(N)ncnc21
[3]
  Drug uptake: Active
[4]
  Activity: Active
[5]; BHK-21, 0.3 M
  Activity: Dose-dependent effect
[5]; BHK-21, 48 h
  pEC50: 6.15
[6]
  Activity: Active
[7]
  Activity: inactive
[8]
  Activity: Active
[9]
  Activity: Active
[10]
  Drug uptake: Active
[11]
  Activity: inactive
[1]
  CC50: > 100 µM
[12]
  Activity: Active
[13]
  Activity: Active
[14]
  pEC50: 5.04
[15]
  Drug uptake: Active
[16]
  Activity: Active
[17]
  Activity: Active
[18]
  Selectivity ratio: 11
[19]
  Activity: inactive
[20]
  Activity: Active
[21]
  Activity: Active
[22]
  Activity: inactive
[23]
  Activity: Active
[24]
  Activity: Active
[25]
  Activity: Non-toxic
[2]
  pEC50: 6.15
[26]
  Drug uptake: Active
[27]
  Activity: Active
[28]
  Activity: inactive

## C#C[C@@]1(O)[C@H](O)[C@@H](CO)O[C@H]1n1cnc2c(N)ncnc21
[1]
  CC50: 40 µM
[2]
  pEC50: 5.85

## C[C@@]1(O)[C@H](O)[C@@H](CO)O[C@H]1n1cnc2c(N)ncnc21
[1]
  CC50: > 50 µM
[2]
  pEC50: 5.95

## C=C[C@@]1(O)[C@H](O)[C@@H](CO)O[C@H]1n1cnc2c(N)ncnc21
[1]
  CC50: > 59 µM
[2]
  pEC50: < 4.30

## C#C[C@@]1(O)[C@H](O)[C@@H](CO)O[C@H]1n1cc(C(N)=O)c2c(N)ncnc21
[1]
  CC50: 62 µM
[2]
  pEC50: 5.70
